Measurements published in ChEMBL document CHEMBL4689842, “EUbOPEN Chemogenomics Library wave 1” (2021).

Test system: HEK-293T
Test: Multiplex assay against HEK293T;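 on Population Tubulin-Different-Phenotype (%): share of the cells with healthy nuclei that show this phenotype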
Assay type: toxicity, cell-based
Conditions: human
In short: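 With compound added, live cells were imaged on a CQ1 microscope at 37°C and 5% CO2; staining with Hoechst33342, BioTracker Green Microtubule Cytoskeleton Dye, MitoTracker Red and Annexin V Alexa Fluor 680 had been done at seeding. The CellPathfinder machine-learning gating scheme split cells into Hoechst high-intensity objects or normal cells, normal cells into healthy, pyknosed or fragmented nuclei, and pyknosed cells into mitotic or apoptotic. The tubulin, mitochondrial-mass and membrane-permeability phenotypes are per cents of healthy-nucleus cells.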

[1] = 12 h, 1 µM, compound concentration 1 uM, replicate 1
[2] = 12 h, 1 µM, compound concentration 1 uM, replicate 2
[3] = 12 h, 10 µM, compound concentration 10 uM, replicate 1
[4] = 12 h, 10 µM, compound concentration 10 uM, replicate 2
[5] = 24 h, 1 µM, compound concentration 1 uM, replicate 1
[6] = 24 h, 1 µM, compound concentration 1 uM, replicate 2
[7] = 24 h, 10 µM, compound concentration 10 uM, replicate 1
[8] = 24 h, 10 µM, compound concentration 10 uM, replicate 2
[9] = 48 h, 1 µM, compound concentration 1 uM, replicate 1
[10] = 48 h, 1 µM, compound concentration 1 uM, replicate 2
[11] = 48 h, 10 µM, compound concentration 10 uM, replicate 1
[12] = 48 h, 10 µM, compound concentration 10 uM, replicate 2

## CCc1cccc(CC)c1NC(=O)c1nn(C)c2c1CCc1cnc(Nc3ccc(C(=O)NC4CCN(C)CC4)cc3OC(F)(F)F)nc1-2
[1]
  Population Apoptotic (%): 66%
  Population Fragmented Nuclei (%): 8%
  Population Healthy Nuclei (%): 46%
  Population Hoechst High Intensity Objects (%): 11%
  Population Membrane Permeable-Phenotype (%): 3%
  Population Mitochondria Different-Phenotype (%): 93%
  Population Mitotic Cells (%): 33%
  Population Normal (%): 88%
  Population Pyknosed Nuclei (%): 45%
  Population Tubulin-Different-Phenotype (%): 68%
  Total Cell Count: 312
[2]
  Population Apoptotic (%): 28%
  Population Fragmented Nuclei (%): 4%
  Population Healthy Nuclei (%): 39%
  Population Hoechst High Intensity Objects (%): 4%
  Population Membrane Permeable-Phenotype (%): 2%
  Population Mitochondria Different-Phenotype (%): 57%
  Population Mitotic Cells (%): 71%
  Population Normal (%): 95%
  Population Pyknosed Nuclei (%): 56%
  Population Tubulin-Different-Phenotype (%): 62%
  Total Cell Count: 251
[3]
  Population Apoptotic (%): 80%
  Population Fragmented Nuclei (%): 11%
  Population Healthy Nuclei (%): 31%
  Population Hoechst High Intensity Objects (%): 11%
  Population Membrane Permeable-Phenotype (%): 0%
  Population Mitochondria Different-Phenotype (%): 98%
  Population Mitotic Cells (%): 19%
  Population Normal (%): 88%
  Population Pyknosed Nuclei (%): 57%
  Population Tubulin-Different-Phenotype (%): 98%
  Total Cell Count: 300
[4]
  Population Apoptotic (%): 73%
  Population Fragmented Nuclei (%): 4%
  Population Healthy Nuclei (%): 16%
  Population Hoechst High Intensity Objects (%): 7%
  Population Membrane Permeable-Phenotype (%): 4%
  Population Mitochondria Different-Phenotype (%): 86%
  Population Mitotic Cells (%): 26%
  Population Normal (%): 92%
  Population Pyknosed Nuclei (%): 78%
  Population Tubulin-Different-Phenotype (%): 86%
  Total Cell Count: 152
[5]
  Population Apoptotic (%): 63%
  Population Fragmented Nuclei (%): 10%
  Population Healthy Nuclei (%): 53%
  Population Hoechst High Intensity Objects (%): 10%
  Population Membrane Permeable-Phenotype (%): 1%
  Population Mitochondria Different-Phenotype (%): 84%
  Population Mitotic Cells (%): 36%
  Population Normal (%): 89%
  Population Pyknosed Nuclei (%): 36%
  Population Tubulin-Different-Phenotype (%): 56%
  Total Cell Count: 342
[6]
  Population Apoptotic (%): 25%
  Population Fragmented Nuclei (%): 2%
  Population Healthy Nuclei (%): 59%
  Population Hoechst High Intensity Objects (%): 4%
  Population Membrane Permeable-Phenotype (%): 3%
  Population Mitochondria Different-Phenotype (%): 52%
  Population Mitotic Cells (%): 74%
  Population Normal (%): 95%
  Population Pyknosed Nuclei (%): 38%
  Population Tubulin-Different-Phenotype (%): 55%
  Total Cell Count: 287
[7]
  Population Apoptotic (%): 74%
  Population Fragmented Nuclei (%): 12%
  Population Healthy Nuclei (%): 42%
  Population Hoechst High Intensity Objects (%): 10%
  Population Membrane Permeable-Phenotype (%): 4%
  Population Mitochondria Different-Phenotype (%): 98%
  Population Mitotic Cells (%): 25%
  Population Normal (%): 89%
  Population Pyknosed Nuclei (%): 45%
  Population Tubulin-Different-Phenotype (%): 98%
  Total Cell Count: 342
[8]
  Population Apoptotic (%): 93%
  Population Fragmented Nuclei (%): 6%
  Population Healthy Nuclei (%): 32%
  Population Hoechst High Intensity Objects (%): 5%
  Population Membrane Permeable-Phenotype (%): 0%
  Population Mitochondria Different-Phenotype (%): 93%
  Population Mitotic Cells (%): 6%
  Population Normal (%): 94%
  Population Pyknosed Nuclei (%): 61%
  Population Tubulin-Different-Phenotype (%): 91%
  Total Cell Count: 158
[9]
  Population Apoptotic (%): 43%
  Population Fragmented Nuclei (%): 14%
  Population Healthy Nuclei (%): 59%
  Population Hoechst High Intensity Objects (%): 12%
  Population Membrane Permeable-Phenotype (%): 0%
  Population Mitochondria Different-Phenotype (%): 57%
  Population Mitotic Cells (%): 56%
  Population Normal (%): 87%
  Population Pyknosed Nuclei (%): 26%
  Population Tubulin-Different-Phenotype (%): 46%
  Total Cell Count: 417
[10]
  Population Apoptotic (%): 27%
  Population Fragmented Nuclei (%): 7%
  Population Healthy Nuclei (%): 69%
  Population Hoechst High Intensity Objects (%): 3%
  Population Membrane Permeable-Phenotype (%): 2%
  Population Mitochondria Different-Phenotype (%): 32%
  Population Mitotic Cells (%): 72%
  Population Normal (%): 96%
  Population Pyknosed Nuclei (%): 23%
  Population Tubulin-Different-Phenotype (%): 43%
  Total Cell Count: 410
[11]
  Population Apoptotic (%): 84%
  Population Fragmented Nuclei (%): 14%
  Population Healthy Nuclei (%): 52%
  Population Membrane Permeable-Phenotype (%): 3%
  Population Mitochondria Different-Phenotype (%): 94%
  Population Mitotic Cells (%): 15%
  Population Pyknosed Nuclei (%): 32%
  Population Tubulin-Different-Phenotype (%): 88%
  Total Cell Count: 339
[12]
  Population Apoptotic (%): 91%
  Population Fragmented Nuclei (%): 8%
  Population Healthy Nuclei (%): 38%
  Population Hoechst High Intensity Objects (%): 13%
  Population Membrane Permeable-Phenotype (%): 6%
  Population Mitochondria Different-Phenotype (%): 93%
  Population Mitotic Cells (%): 8%
  Population Normal (%): 86%
  Population Pyknosed Nuclei (%): 52%
  Population Tubulin-Different-Phenotype (%): 86%
  Total Cell Count: 173
